Measured values from ChEMBL document CHEMBL3272100, “3-Aminotetrahydrocarbazoles as a new series of central nervous system agents” (1977).
Activity calls are given as the source filed them.

test system: Mus musculus; assay: Antidepressant activity in Swiss-Webster mouse assessed as prevention of reserpine-induced ptosis at 30 mg/kg, ip; type: functional, organism-based; parameters: dose 30 mg/kg

Row | Compound | Activity
1 | COc1ccc2c3c([nH]c2c1)CCC(N(C)C)C3 (stereo not drawn) | Active
2 | NC1CCc2[nH]c3ccccc3c2C1 (stereo not drawn) | Active
3 | CCOC(=O)c1cccc2[nH]c3c(c12)CC(N(C)C)CC3 (stereo not drawn) | Active
4 | CNC1CCc2[nH]c3ccccc3c2C1 (stereo not drawn) | Active
5 | Cc1cc(Cl)cc2[nH]c3c(c12)CC(N(C)C)CC3 (stereo not drawn) | Active
6 | COc1ccc(Cl)c2c3c([nH]c12)CCC(N(C)C)C3 (stereo not drawn) | Active
7 | CN(C)C1CCc2[nH]c3cccc(C(F)(F)F)c3c2C1 (stereo not drawn) | Active
8 | CN(C)C1CCc2[nH]c3c(F)cc(F)cc3c2C1 (stereo not drawn) [FLUCINDOLE] | inactive
9 | Cc1ccc(C)c2c3c([nH]c12)CCC(N(C)C)C3 (stereo not drawn) | Active
10 | CCn1c2c(c3ccccc31)CC(N(C)C)CC2 (stereo not drawn) | Active

test system: Mus musculus; assay: Antidepressant activity in Swiss-Webster mouse assessed as prevention of reserpine-induced ptosis at 50 mg/kg, ip; type: functional, organism-based; parameters: dose 50 mg/kg

Row | Compound | Activity
11 | CN(C)C1CCc2[nH]c3c(Cl)cc(Cl)cc3c2C1 (stereo not drawn) | inactive
12 | CN(C)C1CCc2[nH]c3ccc(OCc4ccccc4)cc3c2C1 (stereo not drawn) | inactive
13 | Cc1ccc(Cl)c2[nH]c3c(c12)CC(N(C)C)CC3 (stereo not drawn) | Active
14 | CN(C)C1CCc2c(c3ccccc3n2CCC(=O)O)C1 (stereo not drawn) | inactive
15 | c1ccc2c3c([nH]c2c1)CCC(N1CCCCC1)C3 (stereo not drawn) | inactive
16 | CN(C(=O)c1ccccc1)C1CCc2[nH]c3c(F)cc(F)cc3c2C1 (stereo not drawn) | inactive
17 | CNC1CCc2[nH]c3cc(C)ccc3c2C1 (stereo not drawn) | Active
18 | CN(C)C1CCc2[nH]c3ccc(Oc4ccccc4)cc3c2C1 (stereo not drawn) | inactive
19 | CN(C)C1CCc2[nH]c3c(Br)cccc3c2C1 (stereo not drawn) | inactive
20 | CN(C)C1CCc2[nH]c3c(C(F)(F)F)cccc3c2C1 (stereo not drawn) | inactive
21 | CN(C)C1CCc2[nH]c3ccc(C(=O)O)cc3c2C1 (stereo not drawn) | inactive
22 | NC1CCc2[nH]c3c(F)cc(F)cc3c2C1 (stereo not drawn) | inactive
23 | CNC1CCc2[nH]c3c(F)cc(F)cc3c2C1 (stereo not drawn) | inactive
24 | CCc1cccc2[nH]c3c(c12)CC(N(C)C)CC3 (stereo not drawn) | Active
25 | Cc1cccc2c3c([nH]c12)CCC(N(C)C)C3 (stereo not drawn) | inactive
26 | Cc1ccc2[nH]c3c(c2c1)CC(N(C)C)CC3 (stereo not drawn) | inactive
27 | C=CCn1c2c(c3ccccc31)CC(N(C)C)CC2 (stereo not drawn) | inactive
28 | Cc1cc(C)c2[nH]c3c(c2c1)CC(N(C)C)CC3 (stereo not drawn) | inactive
29 | CN(C)C1CCc2c(c3ccccc3n2CC(=O)O)C1 (stereo not drawn) | inactive
30 | c1ccc(N2CCN(C3CCc4[nH]c5ccccc5c4C3)CC2)cc1 (stereo not drawn) | inactive
31 | c1ccc2c3c([nH]c2c1)CCC(N1CCOCC1)C3 (stereo not drawn) | inactive
32 | CN(C)C1CCc2[nH]c3ccc(O)cc3c2C1 (stereo not drawn) | Active

Row | Compound | Activity
33 | CN(C)C1CCc2[nH]c3cc(O)ccc3c2C1 (stereo not drawn) | inactive
34 | CN(C)C1CCc2[nH]c3c(Cl)cccc3c2C1 (stereo not drawn) | inactive
35 | Fc1cc(F)c2[nH]c3c(c2c1)CC(N1CCCCC1)CC3 (stereo not drawn) | inactive
36 | CCOC(=O)CCn1c2c(c3ccccc31)CC(N(C)C)CC2 (stereo not drawn) | inactive
37 | CN(C)C1CCc2[nH]c3c(Cl)c(Cl)ccc3c2C1 (stereo not drawn) | Active
38 | CCN(CC)CCNC1CCc2[nH]c3ccccc3c2C1 (stereo not drawn) | inactive
39 | COc1cc2[nH]c3c(c2cc1OC)CC(N(C)C)CC3 (stereo not drawn) | inactive
40 | CN(C)C1CCc2[nH]c3c(OCc4ccccc4)cccc3c2C1 (stereo not drawn) | inactive
41 | CN(Cc1ccccc1)C1CCc2[nH]c3c(F)cc(F)cc3c2C1 (stereo not drawn) | inactive
42 | Cc1cc2[nH]c3c(c2cc1C)CC(N(C)C)CC3 (stereo not drawn) | Active
43 | CN(C)C1CCc2[nH]c3c(O)cccc3c2C1 (stereo not drawn) | inactive
44 | COc1cccc2c3c([nH]c12)CCC(N(C)C)C3 (stereo not drawn) | inactive
45 | COc1cc(C(=O)OCCn2c3c(c4ccccc42)CC(N(C)C)CC3)cc(OC)c1OC (stereo not drawn) | inactive
46 | CN(C)C1CCc2[nH]c3c(-c4ccccc4)cccc3c2C1 (stereo not drawn) | Active
47 | c1ccc2c3c([nH]c2c1)CCC(N1CCCC1)C3 (stereo not drawn) | inactive
48 | CN(C)C1CCc2[nH]c3cc(F)ccc3c2C1 (stereo not drawn) | inactive
49 | CSc1cccc2c3c([nH]c12)CCC(N(C)C)C3 (stereo not drawn) | inactive
50 | Cc1cccc2c1c1c(n2C)CCC(N(C)C)C1 (stereo not drawn) | Active
51 | Cc1cc(C)c2c3c([nH]c2c1)CCC(N(C)C)C3 (stereo not drawn) | Active
52 | CN(C)C1CCc2[nH]c3ccc(F)cc3c2C1 (stereo not drawn) | inactive
53 | CN(C)C1CCc2[nH]c3c(F)cccc3c2C1 (stereo not drawn) | inactive

test system: Mus musculus; assay: Antidepressant activity in Swiss-Webster mouse assessed as prevention of reserpine-induced ptosis at 10 to 50 mg/kg, ip; type: functional, organism-based

Row | Compound | Activity
54 | CN(C)C1CCc2[nH]c3ccccc3c2C1 (stereo not drawn) [CYCLINDOLE] | Active
55 | CN(C)CCCN1c2ccccc2CCc2ccccc21 | Active
56 | Cc1cccc2[nH]c3c(c12)CC(N(C)C)CC3 (stereo not drawn) | Active

test system: Rattus norvegicus; assay: Antipsychotic activity in po dosed Sprague-Dawley rat assessed as prevention of d-amphetamine-induced stereotyped behavior measured for 1 min after 90, 100, and 110 mins injection of amphetamine; type: functional
Method in brief: (§1)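 Male Sprague-Dawley rats, 100-130 g, given compound orally at graded doses (free base), starting at 32 mg/kg, 4 h before d-amphetamine sulfate sc at 3.7 mg/kg (free base). One-minute observations at 90, 100 and 110 min. ED50 with confidence limits calculated.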

Row | Compound | ED50
57 | CN(C)C1CCc2[nH]c3ccccc3c2C1 (stereo not drawn) [CYCLINDOLE] | 10.3 mg/kg
58 | CN(C)CCCN1c2ccccc2Sc2ccc(Cl)cc21 [CHLORPROMAZINE] | 8.6 mg/kg
59 | CN(C)C1CCc2[nH]c3c(F)cc(F)cc3c2C1 (stereo not drawn) [FLUCINDOLE] | 1.4 mg/kg

test system: Mus musculus; assay: Antidepressant activity in Swiss-Webster mouse assessed as prevention of reserpine-induced ptosis at 10 mg/kg, ip; type: functional, organism-based; parameters: dose 10 mg/kg

Row | Compound | Activity
60 | CCNC1CCc2[nH]c3ccccc3c2C1 (stereo not drawn) | inactive
61 | CCCc1cccc2c3c([nH]c12)CCC(N(C)C)C3 (stereo not drawn) | Active
62 | CN(C)C1CCc2[nH]c3cccc(F)c3c2C1 (stereo not drawn) | Active
63 | CCOC(=O)Cn1c2c(c3ccccc31)CC(N(C)C)CC2 (stereo not drawn) | Active
64 | CN(C)C1CCc2[nH]c3ccccc3c2C1 (stereo not drawn) [CYCLINDOLE] | Active
65 | CN(C)CCn1c2c(c3ccccc31)CC(N(C)C)CC2 (stereo not drawn) | inactive
66 | CN(C)C1CCc2c(c3ccccc3n2Cc2ccccc2)C1 (stereo not drawn) | inactive
67 | COc1ccc2[nH]c3c(c2c1)CC(N(C)C)CC3 (stereo not drawn) | inactive
68 | Cc1ccc2c3c([nH]c2c1)CCC(N(C)C)C3 (stereo not drawn) | Active
69 | Cc1ccc(F)c2[nH]c3c(c12)CC(N(C)C)CC3 (stereo not drawn) | Active
70 | Cc1cc(Cl)c2c3c([nH]c2c1)CCC(N(C)C)C3 (stereo not drawn) | Active
71 | CN(C)C1CCc2c(c3ccccc3n2C)C1 (stereo not drawn) | inactive
72 | CCCCNC1CCc2[nH]c3ccccc3c2C1 (stereo not drawn) | inactive
73 | CN(C)CCCn1c2c(c3ccccc31)CC(N(C)C)CC2 (stereo not drawn) | inactive
74 | CN(C)C1CCc2c(c3ccccc3n2Cc2ccc(Cl)cc2)C1 (stereo not drawn) | inactive
75 | CC(=O)NC1CCc2[nH]c3ccccc3c2C1 (stereo not drawn) | inactive
76 | CNC1CCc2[nH]c3cccc(C)c3c2C1 (stereo not drawn) | Active
77 | Cc1cccc2[nH]c3c(c12)CC(N(C)C)CC3 (stereo not drawn) | Active
78 | CCc1cccc2c3c([nH]c12)CCC(N(C)C)C3 (stereo not drawn) | Active
79 | CCCNC1CCc2[nH]c3ccccc3c2C1 (stereo not drawn) | inactive

test system: Rattus norvegicus; assay: Antipsychotic activity in Sprague-Dawley rat assessed as prevention of d-amphetamine-induced stereotyped behavior at 32 mg/kg, po measured for 1 min after 90, 100, and 110 mins injection of amphetamine; type: functional, organism-based; parameters: dose 32 mg/kg; method in brief: as §1

Row | Compound | Activity
80 | CN(C)CCCN1c2ccccc2CCc2ccccc21 | inactive
81 | Cc1cccc2[nH]c3c(c12)CC(N(C)C)CC3 (stereo not drawn) | inactive

test system: Mus musculus; assay: Antidepressant activity in Swiss-Webster mouse assessed as prevention of reserpine-induced ptosis at 30 to 50 mg/kg, ip; type: functional, organism-based

Row | Compound | Activity
82 | CN(C)C1CCc2[nH]c3c(F)cc(F)cc3c2C1 (stereo not drawn) [FLUCINDOLE] | inactive

test system: Mus musculus; assay: Antidepressant activity in Swiss-Webster mouse assessed as prevention of reserpine-induced ptosis at 1 to 50 mg/kg, ip; type: functional, organism-based
Method in brief: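 Male Swiss-Webster mice (18-24 g) given test compounds intraperitoneally at 50, 30, 10, 1 and 0.5 mg/kg (free base), then scored for reserpine-induced ptosis. Active means a statistically significant decrease in ptosis (p < 0.05, two-tailed).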

Row | Compound | Activity
83 | CN(C)CCCN1c2ccccc2Sc2ccc(Cl)cc21 [CHLORPROMAZINE] | inactive
